From PubChem
Most compounds without a hit are left out; they make up all but 2.6% or so of the library.
esBAF inh: blocks esBAF chromatin remodeling in mouse ES cells; Bmi1-luciferase knock-in reporter, 24 h; 100% = twice the neutral-well signal; reporter increase, % at 12.5 µM; hit rate 2% among 350,000; in the data active means activation above about 40%;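 further: 0% = median of the plate's neutral control wells and 100% = double that signal; a rise in the Bmi1 reporter signal indicates esBAF inhibition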
Xi reactivation: X-chromosome reactivation activator | hit rate 0.055% among 360,000 | activation, % at 7.58 µM | XiGFP mouse fibroblasts, % GFP-positive cells imaging, 3 d; cells co-treated with 5-aza-dC sensitizer; scaled so ellipticine positive control = 100% | AID 743238;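 active means mean normalized replicate activation at least 10% and every replicate at or above 10%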;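 further: 0% = median of on-plate neutral control wells and 100% = ellipticine 6 µM median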
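System: XiGFP fibroblasts, SV40-immortalized. Medium: DMEM plus 5-aza-dC sensitizer. Doses: single point. Timing: 3 d treatment, 15 min room-temperature fixation. Control set: ellipticine 6 µM.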
Vif imaging: blocks HIV Vif function. HEK293T cells, Vif self-association by quenched fluorescence, imaging, 24 h. inhibition, % at 7.49 µM. hit rate 0.35% among 340,000. AID 602346; in the data active means inhibition above about 50%, passing the limit was not always enough
Wnt act: activates Wnt/beta-catenin signaling in a reporter cell assay; activator, plate reader; activation, % at 9.35 µM; hit rate 1.2% among 300,000; AID 743398; in the data active means activation above about 30%, passing the limit was not always enough;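 further: 0% = neutral control wells and 100% = positive control wells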
MITF TRPM1 HTS: activators of MITF-driven TRPM1 promoter activity in SK-MEL-5 cells; AID 588334; hit rate 0.75% among 300,000; SK-MEL-5 TRPM1-promoter luciferase, 24 h; % of positive control, neutral wells = 0; activation, % at 12.5 µM;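 active means mean activation of at least 80% with every replicate also reaching 80%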;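 further: 0% = neutral control wells and 100% = parthenolide positive control wells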
Starred values were filed as active, the others as inactive.

What do the screens show for `Cc1cccc(NC(=O)COc2ccccc2)c1`?
esBAF inh: 12; Vif imaging: 2; Wnt act: 4; MITF TRPM1 HTS: 62

What do the screens show for `Nn1c(COc2ccc(Cl)cc2)nc2ccccc2c1=O`?
esBAF inh: inconclusive; Xi reactivation: 0; Vif imaging: -3; Wnt act: 29; MITF TRPM1 HTS: 99*

What do the screens show for `C[C@H](CO)N1C[C@H](C)[C@H](CN(C)C(=O)Nc2cccc(F)c2)OCc2ccccc2-c2c(n(C)c3ccccc23)C1=O`?
esBAF inh: 1; Xi reactivation: 0

Results for O=C(C1CCCC1)N1CC2(C1)[C@@H](c1ccccc1)[C@@H](CO)N2CC1CC1 ?
Xi reactivation: 0

Results for C/C(=N/NC(=O)c1cccs1)c1ccc(NC(=O)COc2ccc(Cl)cc2)cc1 ?
esBAF inh: 50*; MITF TRPM1 HTS: -18

Results for COc1ccccc1NC(=O)Nc1ccc(C(N)=O)cc1 ?
Xi reactivation: 0; Vif imaging: 1; Wnt act: 9; MITF TRPM1 HTS: 11

How did COc1ccc(NC(=O)c2noc3c2CCC3)cc1 do in these assays?
esBAF inh: 95*; Vif imaging: inconclusive; Wnt act: 28

What do the screens show for `C[C@H](CO)N1C[C@H](C)[C@H](CN(C)Cc2ccccc2)Oc2cc(C#CCN(C)C)ccc2S1(=O)=O`?
esBAF inh: 0; Xi reactivation: 0

What do the screens show for `Nc1nc(Cl)cc(-c2ccccc2)n1`?
Xi reactivation: 0; Vif imaging: -2; Wnt act: 1; MITF TRPM1 HTS: -11

Results for CN(C)c1ccc(/C=N/NC(=O)c2ccn(C)n2)cc1 ?
Xi reactivation: 0; Vif imaging: -5; Wnt act: 34*; MITF TRPM1 HTS: 44

Results for Cc1cc(C)n(CCc2nc(-c3ccc(-c4ccccc4)cc3)cs2)n1 ?
esBAF inh: 70*; Xi reactivation: 0; Vif imaging: -6; Wnt act: 20; MITF TRPM1 HTS: 44

What do the screens show for `C[C@@H]1CN([C@H](C)CO)C(=O)c2cc(/C=C/c3ccccc3)cnc2O[C@H]1CN(C)S(C)(=O)=O`?
esBAF inh: 1; Xi reactivation: 0

Results for C/C=C/c1cnc2c(c1)C(=O)N([C@@H](C)CO)C[C@@H](C)[C@H](CN(C)S(=O)(=O)c1ccccc1F)O2 ?
esBAF inh: -6; Xi reactivation: 0

What do the screens show for `Cc1ccc2oc(Nc3nc(C)c(C)c(C)n3)nc2c1`?
Xi reactivation: 0; Vif imaging: -7; Wnt act: 41*

Results for CCS(=O)(=O)N[C@@H]1CC[C@@H](CC(=O)NCc2ccccn2)O[C@@H]1CO ?
esBAF inh: 0; Xi reactivation: 0

What do the screens show for `CC(C)(C)c1nnc(NC(=S)Nc2ccccc2)s1`?
esBAF inh: 75*; Xi reactivation: 0; Vif imaging: 4; Wnt act: 17; MITF TRPM1 HTS: 53

How did COC(=O)CSc1nc(C2CC2)cc(C(F)(F)F)c1C#N do in these assays?
esBAF inh: -5; Vif imaging: 79*; Wnt act: -6; MITF TRPM1 HTS: 8

Results for C[C@@H]1CCCCO[C@H](CN(C)Cc2ccc3c(c2)OCO3)[C@H](C)CN([C@H](C)CO)C(=O)c2cc(NC(=O)c3ccccc3)ccc2O1 ?
esBAF inh: -4; Xi reactivation: -1

How did COc1ccc(NC(=O)Cc2ccccc2)cc1 do in these assays?
esBAF inh: 57*; Wnt act: 36*; MITF TRPM1 HTS: 23

Results for O=C(NCCc1c[nH]c2ccccc12)c1ccccc1 ?
esBAF inh: 30; Xi reactivation: 0; Vif imaging: -2; Wnt act: -1; MITF TRPM1 HTS: 12

Results for C[C@H](CO)N1C[C@H](C)[C@H](CN(C)S(=O)(=O)c2ccc(Cl)cc2)Oc2ccc(NC(=O)Nc3ccc4c(c3)OCO4)cc2C1=O ?
esBAF inh: 6; Xi reactivation: 0

How did COc1ccc(/C=N/NC(=O)Cc2cccs2)cc1 do in these assays?
esBAF inh: 59*; Xi reactivation: 0; Vif imaging: -5; Wnt act: 25

How did COc1ccc(-c2cc3ccccc3oc2=O)cc1NC(=O)c1ccc([N+](=O)[O-])o1 do in these assays?
esBAF inh: 42*; Vif imaging: -6; MITF TRPM1 HTS: -55
